CHRM5 agonist – human M5 muscarinic receptor agonists, primary screen, CHO-K1 cells, Fluo-8 calcium fluorescence | Muscarinic acetylcholine receptor M5 (Homo sapiens), P08912 | CHO-K1 hM5 cells; 0% DMSO wells, 100% maximal acetylcholine response | activation, % at 3 µM | actives 0.19% (n = 360,000);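 active means activation above the run's mean over test compounds plus 3 SD, cut at about 23% in these data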;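 further: signal is peak over basal fluorescence ratio across the kinetic read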
Target sequence (P08912 whole entry, looked up): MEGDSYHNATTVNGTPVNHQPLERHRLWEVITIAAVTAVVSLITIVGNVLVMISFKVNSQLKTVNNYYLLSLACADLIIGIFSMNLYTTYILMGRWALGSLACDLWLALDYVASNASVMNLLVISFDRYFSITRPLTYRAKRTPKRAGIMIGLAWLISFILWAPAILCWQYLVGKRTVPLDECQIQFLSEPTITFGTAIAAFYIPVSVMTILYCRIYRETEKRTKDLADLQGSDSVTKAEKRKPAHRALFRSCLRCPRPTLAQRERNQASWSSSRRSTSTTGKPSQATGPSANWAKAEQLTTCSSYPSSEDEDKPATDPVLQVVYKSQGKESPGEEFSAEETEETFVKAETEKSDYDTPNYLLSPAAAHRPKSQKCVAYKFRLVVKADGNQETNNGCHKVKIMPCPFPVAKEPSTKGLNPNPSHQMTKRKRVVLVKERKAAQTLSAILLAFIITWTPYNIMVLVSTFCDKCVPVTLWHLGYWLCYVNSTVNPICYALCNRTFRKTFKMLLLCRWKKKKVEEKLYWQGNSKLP
CHRM4 PAM – human M4 muscarinic receptor positive allosteric modulators, primary screen, CHO-K1 cells, Fluo-8 calcium fluorescence | Muscarinic acetylcholine receptor M4 (Homo sapiens), P08173 | CHO-K1 hM4/Gqi5, ACh EC20; 0% = ACh EC20, 100% = maximal ACh | activation, % at 3 µM | actives 0.4% (n = 360,000) | AID 624126, 2012;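 active means activation above its plate's cutoff, the mean activation of sample wells plus 3 SD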
M5 PAM – human M5 muscarinic receptor positive allosteric modulators, primary screen, CHO-K1 cells, Fluo-8 calcium fluorescence | activation, % at 3 µM | Muscarinic acetylcholine receptor M5 (Homo sapiens), P08912 | AID 624038, 2012 | actives 0.3% (n = 360,000) | CHO-K1 hM5, ACh EC20 PAM; 0% = ACh EC20, 100% = ACh EC100;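 active means activation above the run cutoff, the mean activation of all test compounds plus 3 SD, cut at about 18% in these data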
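Measured by: Fluo-8 calcium fluorescence; material: human M5 receptor in CHO-K1 cells; schedule: Post-acetylcholine fluorescence recording 140 s; benchmarks: low control EC20 acetylcholine (0%), high control EC100 acetylcholine (100%); read-out: Max/basal fluorescence ratio as % of EC20–EC100 ACh window; compound: single dose, 3 µM nominal final test concentration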
M4 antag – human M4 muscarinic receptor antagonists, primary screen, CHO cells, Fluo-8 calcium fluorescence | CHO-hM4 cells, ACh EC80 | inhibition, % at 3 µM | actives 0.73% (n = 360,000) | AID 624125, 2012;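 active means inhibition above its plate's cutoff, the mean inhibition of sample wells plus 3 SD, cut at about 27% in these data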;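 further: 0% = acetylcholine EC80 with DMSO and 100% = DMSO without agonist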
CHRM4 agonist – human M4 muscarinic receptor agonists, primary screen, CHO-K1 cells, Fluo-8 calcium fluorescence. Muscarinic acetylcholine receptor M4 (Homo sapiens), P08173. CHO-K1 hM4/Gqi5; vehicle 0%, full acetylcholine response 100%. activation, % at 3 µM. actives 0.14% (n = 360,000);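 active means activation above the run mean over all test wells plus 3 SD, cut at about 32% in these data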;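 further: peak over basal fluorescence ratio per well then scaled between controls; 0% = DMSO wells and 100% = acetylcholine at EC100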
CHRM5 antagonist – human M5 muscarinic receptor antagonists, primary screen, CHO cells, Fluo-8 calcium fluorescence | Muscarinic acetylcholine receptor M5 (Homo sapiens), P08912 | CHO-hM5 cells, ACh EC80 | inhibition, % at 3 µM | actives 0.59% (n = 360,000);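 active means inhibition above a per-plate cutoff, the mean of that plate's test compounds plus 3 SD, cut at about 27% in these data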;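 further: 0% = acetylcholine EC80 with DMSO and 100% = DMSO without agonist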
An asterisk follows results filed as active; ! = not active in a repeat. The list is not random: actives were taken first. Their share in the collection is about 1.8%.

SMILES	CHRM5 agonist	CHRM4 PAM	M5 PAM	M4 antag	CHRM4 agonist	CHRM5 antagonist
Cc1cc(C)cc(N(CCC(=O)O)S(=O)(=O)c2ccc(Cl)cc2)c1	1	-3	7	36*	-1	-10
Cc1nnc(N2CCC(C(=O)N3CCCCCC3)CC2)c2nn(-c3ccc(Cl)cc3)c(C)c12	-9	-4	0	-9	1	-8
COC(=O)c1ccc2nc(-c3ccccc3)c(Cc3cccc(F)c3)n2c1	-6	0	-24	8	-1	10
Cc1ccc(C)c(OCCC(=O)Nc2cccc(S(=O)(=O)N3CCCCC3)c2)c1	1	-8	-18	0	10	14
CCN(CC)CCn1c(NCc2ccco2)nc2ccccc21	-5	-4	-3	8	0	3
CNC(=O)CSc1nnc(-c2cccc(S(=O)(=O)N3CCOCC3)c2)n1-c1ccc(F)cc1	0	2	1	-4	0	1
O=C(O)c1ccc(N/N=C/c2ccc(-c3cccc(Cl)c3)o2)cc1	14	-6	11	9	17	-2
Cc1ccnc(NS(=O)(=O)c2ccc(NC(=O)C3CC3)cc2)n1	1	-1	3	-1	1	5
CCN(CC)S(=O)(=O)c1ccc(N2CCOCC2)c(NC(=O)c2ccc3ccccc3c2)c1	1	13	1	-4	1	4
Cc1sc(NC(=O)c2ccco2)nc1-c1ccc2c(c1)CC(C)N2C(=O)C1CC1 (stereo not given)	5	-15	-16	32*	17	18
COc1ccc(NC(=O)NNS(=O)(=O)c2ccc(OC)c(OC)c2)c(OC)c1	-1	7	18*	-9	2	-25
CN(C)S(=O)(=O)c1ccc(C(=O)Nc2ccc(CCC(=O)N3CCCC3)cc2)cc1	-1	10	-5	1	1	3
CC(=O)O[C@H]1C[C@@]2(C)[C@@H](C[C@@H](O)[C@H]3[C@@]4(C)CC[C@@H](O)[C@@H](C)[C@@H]4CC[C@@]32C)/C1=C(\CCC=C(C)C)C(=O)O	-2	-16	-19	81*!	0	44*!
COc1ccc(C[C@@H]2OC3(C=CC(=O)C=C3)O[C@H]2Cc2ccc(OC)cc2)cc1	-2	-9	0	76*	4	15
CCC(C(=O)OCC(=O)C1(O)CCC2C3CCC4=CC(=O)CCC4(C)C3C(O)CC21C)C(C)C (stereo not given)	-6	-12	-27	28*	15	19
Cc1cccc(-c2noc(-c3csc([C@@H]4C[C@H](O)[C@@H](CO)O4)n3)n2)c1	1	8	-10	-15	7	29*
C=C1[C@H](C)CN[C@H]1CCO	2	4	-2	-11	26	11
O=C(Nc1ccccc1[N+](=O)[O-])OCC=Cc1ccccc1	0	7	-6	-4	-2	4
Cc1cc(C)c(OCC(=O)Nc2ccccc2N2CCOCC2)c(C)c1	28*	-17	5	35*	32	21
CCCC(=O)Nc1ccc2c(c1)nc1n2CCOC1	3	31*	5	3	1	-10
CC1=CN(S(=O)(=O)c2ccc(C)cc2)C[C@@H]2[C@H]3CC[C@H](C3)[C@H]12	0	-6	-2	-5	-2	-5
CCOC(=O)C1=CN(Cc2cccc(-c3ccc(F)cc3)c2)S(=O)(=O)N(C)C1C (stereo not given)	-1	-7	-2	-4	0	-13
CC[C@@]12C(=O)N(c3cccc(Cl)c3)C(=O)N1[C@H](c1ccc(Br)cc1)[C@@H]1C(=O)N(C(C)(C)C)C(=O)[C@@H]12	-1	28*	4	-10	3	3
Fc1cccc(Cc2noc(CN3CCCN(C4Cc5ccccc5C4)CC3)n2)c1	-12	-22	-20	54*	2	2

Compound activity deposited in PubChem BioAssay by The Scripps Research Institute Molecular Screening Center.
